Screening data: PubChem, Broad Institute
Wnt act – Wnt/beta-catenin pathway activation | Wnt/beta-catenin reporter cell assay, activator, plate reader | activation, % at 9.35 µM | 1.2% of 300,000 active | AID 743398; in the data active = activation above about 30%, passing the limit was not always enough; inconclusive = no clear call, values can overlap the other calls
ERAP1 HTS inh – blocks human ERAP1 aminopeptidase activity. recombinant ERAP1, Leu-AMC fluorescence, 60 min. 0.15% of 340,000 active. inhibition, % at 10.7 µM;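 active = mean replicate inhibition of at least 30%, or all replicates individually reaching that 30% level; inactive = mean below 30% and not every replicate reaching it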
HIV Env fusion – HIV envelope-mediated fusion inhibition. 1.1% of 360,000 active. HeLa-JRFL Env/CEM21 cell fusion, luciferase. AID 651610. inhibition, % at 12.3 µM;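 active = mean replicate inhibition score of at least 50 and every replicate individually at or above 50; inconclusive = only one of the two criteria met; inactive = mean below 50 and not all replicates reaching 50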
esBAF inh – blocks esBAF chromatin remodeling in mouse ES cells. 2% of 350,000 active. reporter increase, % at 12.5 µM. AID 602393. Bmi1-luciferase knock-in reporter, 24 h; 100% = twice the neutral-well signal; in the data active = activation above about 40%; inconclusive = no clear call, values can overlap the other calls;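 note: a rise in the Bmi1 reporter signal indicates esBAF inhibition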
Cneo AK release – causes C. neoformans cell lysis; adenylate kinase release luminescence, 4 h; normalised: neutral wells 0, clomiphene wells 100; lysis activity, % at 15 µM; 0.2% of 360,000 active;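 active = mean lysis activity across replicates of at least 80%, whatever share of replicates individually reach that level; inactive = mean lysis activity below 80%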
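Test system: log-phase Cryptococcus neoformans yeast cells. Input: 5 × 10^6 yeast cells/mL. Medium: fresh YPD growth medium. Doses: single dose. Incubation: static 4 h at 37 °C with compound, 1 h detection. Measured by: luminescent adenylate kinase detection reagent. Read-out: signal increase indicating cell lysis. Benchmarks: Clomiphene.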
MITF TRPM1 HTS – activators of MITF-driven TRPM1 promoter activity in SK-MEL-5 cells | AID 588334 | SK-MEL-5 TRPM1-promoter luciferase, 24 h; % of positive control, neutral wells = 0 | 0.75% of 300,000 active | activation, % at 12.5 µM;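 active = mean activation of at least 80% with every replicate also reaching 80%; inconclusive = mean reaches 80% but some replicate falls short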
A number is an active result; . = inactive; ? = inconclusive; / = no result shown. Compounds with a hit are over-represented: about 3.5% of the library has one in this group of screens.

SMILES	Wnt act	ERAP1 HTS inh	HIV Env fusion	esBAF inh	Cneo AK release	MITF TRPM1 HTS
COc1cc(/C=N/Nc2snc(SC)c2C#N)ccc1O	/	/	.	60	.	.
COc1ccccc1NC(=O)Nc1nnc(C(C)c2ccccc2)s1 (centres undefined)	.	.	.	53	.	.
C[C@H](CO)N1C[C@H](C)[C@H](CN(C)Cc2ccncc2)Oc2ncc(C3=CCCCC3)cc2C1=O	/	.	.	.	.	/
Cc1cc(Cl)ccc1OCC(=O)NNC(=O)C1CSC2(C)CCC(=O)N12 (centres undefined)	.	.	71	.	.	.
CN1[C@H](CO)[C@@H]2c3ccccc3N(C(=O)C3CCOCC3)C[C@@H]21	/	.	/	.	.	/
Cc1ccc(C)c(NC(=O)N2CCc3ccccc3C2)c1	.	.	.	.	.	.
CCOc1cc(/C=N/Nc2cccc(C(=O)O)c2)ccc1OC(=O)c1ccccc1	.	.	65	.	/	.
Cc1oc(-c2ccccc2F)nc1CS(=O)(=O)CC(=O)N1CCN(c2ccccc2)CC1	.	.	60	.	.	/
CCNC(=O)Nc1ccc2c(c1)C(=O)N(C)[C@@H]1CC[C@@H](CC(=O)Nc3ccccc3)O[C@@H]1CO2	/	.	.	.	.	/
COC(=O)C1(C(=O)OC)C[C@H](c2ccc(OC)cc2)N(Cc2ccccc2OC)[C@@H]1c1ccccc1	.	/	84.7	/	/	/
CC(=O)c1cccc(NC(=O)c2cnn(-c3ccccc3)c2C)c1	.	.	.	.	.	?
COC(=O)[C@H]1[C@H](CO)[C@H]2Cn3c(ccc(C4=CCCC4)c3=O)[C@H]2N1C(=O)C1CCCC1	/	.	/	.	.	/
COc1ccc(C(C(=O)NC2CCCC2)N(C(=O)c2ccoc2C)c2ccc(C)cc2)cc1 (centres undefined)	.	/	90	.	.	.
O=C(Cc1ccccc1)N1C[C@@H]2[C@H](c3ccccc31)[C@H](CO)N2C(=O)Cc1ccccc1	/	.	/	.	.	/
COc1ccc(CN(C)C[C@@H]2Oc3ccc(NC(=O)C4CC4)cc3C(=O)N([C@H](C)CO)C[C@H]2C)cc1	/	.	.	.	106	/
COc1cccc(C(=O)Nc2nnc(-c3ccccc3)s2)c1	36	.	.	.	.	?
C[C@@H]1CN([C@H](C)CO)C(=O)CCCn2nncc2CO[C@@H]1CN(C)C(=O)Nc1ccc(-c2cccs2)cc1	/	.	/	.	.	/
CO[C@H]1CC[C@@H]2CCOc3c(C#N)cccc3C(=O)N(C)C[C@@H](OC)[C@@H](C)C(=O)N(C)C[C@H]1O2	/	.	.	.	.	/
O=C(NCC[C@H]1CC[C@H](NC(=O)c2ccc3c(c2)OCO3)[C@@H](CO)O1)Nc1ccc(Cl)cc1	/	.	.	.	.	/
Clc1ccccc1N/N=C/c1ccc2c(c1)OCO2	/	.	.	78	.	.
O=C(/C=C/c1c(F)cccc1Cl)Nc1nc2ccccc2[nH]1	37	.	.	/	/	?
CCCNC(=O)N1C[C@@H]2[C@H](c3ccccc31)[C@H](CO)N2Cc1ccc(F)cc1	/	.	/	.	.	/
CN(C)c1ccc(-c2csc(C(C)(O)c3ccccc3)n2)cc1 (centres undefined)	.	.	.	56	.	/
Cc1noc(C)c1C(=O)OCC(=O)c1ccc[nH]1	.	/	.	.	.	.
COc1cc(/C=N/NC(=O)c2nnn(-c3nonc3N)c2C)ccc1OCc1ccc(Cl)cc1	.	.	.	56	.	/
SMILES	Wnt act	ERAP1 HTS inh	HIV Env fusion	esBAF inh	Cneo AK release	MITF TRPM1 HTS
Nc1cc(SCc2ccc([N+](=O)[O-])cc2)ncn1	37	.	.	.	.	.
O=[N+]([O-])c1ccccc1N/N=C/c1cc2ccccc2nc1Cl	/	/	/	.	.	.
CO[C@@H]1CN(C)C(=O)c2ccc(NC(=O)c3cc(C)on3)cc2OC[C@@H](C)N(CC2CC2)C[C@H]1C	/	.	/	/	/	/
Cc1cc(C)c2c(N)c(C(=O)NC3CCCC3)sc2n1	.	.	.	.	.	.
O=C(C[C@@H]1CC[C@@H](NC(=O)CN2CCOCC2)[C@@H](CO)O1)NC1CCC1	/	.	.	.	.	/
CCn1c(C(=O)NC2CCC(C)CC2)cc2sccc21 (centres undefined)	.	.	.	52	.	92
Cc1ccc(S(=O)(=O)Nc2ccc3c(c2)C(=O)N([C@@H](C)CO)C[C@H](C)[C@@H](CN(C)C(=O)c2ccncc2)OCCCC[C@@H](C)O3)cc1	/	/	.	.	.	/
Cc1ccc(-c2oc3ccccc3c(=O)c2O)cc1	.	.	.	48	.	.
